Test results as given in ChEMBL document CHEMBL1124728, “Small peptide inhibitors of smooth muscle myosin light chain kinase” (J Med Chem, 1990).
Each block holds one molecule with its values, some of them ahead of it. Starred links: 1 amine or outer side, 2 acyl side, 3 side chain; linkers in the order of their positions; H or OH if unused. Residues, ends and D or L forms follow the SMILES beside them. *: point of attachment. isoSer(2S) = O=C([C@@H](O)CN[*:1])[*:2]; NHCH2(2-pyridyl) = c1ccc(CN*)nc1; OBn = c1ccc(CO*)cc1

Tests used:
[1] = target: T1, Myosin light chain kinase, smooth muscle (Gallus gallus, UniProt P11799); experiment: Inhibition of calmodulin-independent form of MLCK(myosin light chain kinase) from chicken gizzard
Method in brief: (§1)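 Chicken gizzard MLCK made calmodulin-independent by limited trypsin digestion. It was started with ATP and stopped with HCl. Phosphate in substrate was counted on phosphocellulose filters. IC50 was read graphically from duplicates at four concentrations and reported as the mean, or as % inhibition at one concentration.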

[2] = target: Myosin light chain kinase, smooth muscle (Gallus gallus) (UniProt P11799); conditions: 1000 uM
[3] = target: T1, Myosin light chain kinase, smooth muscle; experiment: Inhibition of native form of MLCK myosin light chain kinase from chicken gizzard
Method in brief: (§2)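 Native calmodulin-dependent gizzard MLCK, over 95% homogeneous, with 200 nM calmodulin, 1 mM EGTA and about 200 μM excess free Ca2+. Started with ATP and stopped with HCl; phosphocellulose filter counting. Graphical IC50 from duplicates at four concentrations, or % inhibition at a single concentration.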

[4] = target: Myosin light chain kinase, smooth muscle (Gallus gallus) (UniProt P11799); experiment: Inhibition of calmodulin-independent form of Myosin light chain kinase from chicken gizzard at 100 uM; conditions: 300 uM, in the assay text read “at 300 uM” for “at 100 uM”; method in brief: as §1
[5] = target: Myosin light chain kinase, smooth muscle (Gallus gallus) (UniProt P11799); experiment: Inhibition of native form of myosin light chain kinase from chicken gizzard at 1000 uM; method in brief: as §2
[6] = target: Myosin light chain kinase, smooth muscle (Gallus gallus) (UniProt P11799); experiment: Rate of phosphate incorporation by myosin light chain kinase at 50 uM
[7] = target: T1, Myosin light chain kinase, smooth muscle; experiment: Inhibition of native form of myosin light chain kinase from chicken gizzard; method in brief: as §2
[8] = target: Myosin light chain kinase, smooth muscle (Gallus gallus) (UniProt P11799); experiment: Inhibition of native form of myosin light chain kinase at from chicken gizzard 100 uM; method in brief: as §2
[9] = target: Myosin light chain kinase, smooth muscle (Gallus gallus) (UniProt P11799); experiment: Inhibition of calmodulin-independent form of Myosin light chain kinase from chicken gizzard at 300 uM; method in brief: as §1
[10] = target: Myosin light chain kinase, smooth muscle (Gallus gallus) (UniProt P11799); experiment: Inhibition of native form of myosin light chain kinase from chicken gizzard 1000 uM; method in brief: as §2

Chain of Myosin light chain kinase, smooth muscle (Gallus gallus) (P11799 whole entry): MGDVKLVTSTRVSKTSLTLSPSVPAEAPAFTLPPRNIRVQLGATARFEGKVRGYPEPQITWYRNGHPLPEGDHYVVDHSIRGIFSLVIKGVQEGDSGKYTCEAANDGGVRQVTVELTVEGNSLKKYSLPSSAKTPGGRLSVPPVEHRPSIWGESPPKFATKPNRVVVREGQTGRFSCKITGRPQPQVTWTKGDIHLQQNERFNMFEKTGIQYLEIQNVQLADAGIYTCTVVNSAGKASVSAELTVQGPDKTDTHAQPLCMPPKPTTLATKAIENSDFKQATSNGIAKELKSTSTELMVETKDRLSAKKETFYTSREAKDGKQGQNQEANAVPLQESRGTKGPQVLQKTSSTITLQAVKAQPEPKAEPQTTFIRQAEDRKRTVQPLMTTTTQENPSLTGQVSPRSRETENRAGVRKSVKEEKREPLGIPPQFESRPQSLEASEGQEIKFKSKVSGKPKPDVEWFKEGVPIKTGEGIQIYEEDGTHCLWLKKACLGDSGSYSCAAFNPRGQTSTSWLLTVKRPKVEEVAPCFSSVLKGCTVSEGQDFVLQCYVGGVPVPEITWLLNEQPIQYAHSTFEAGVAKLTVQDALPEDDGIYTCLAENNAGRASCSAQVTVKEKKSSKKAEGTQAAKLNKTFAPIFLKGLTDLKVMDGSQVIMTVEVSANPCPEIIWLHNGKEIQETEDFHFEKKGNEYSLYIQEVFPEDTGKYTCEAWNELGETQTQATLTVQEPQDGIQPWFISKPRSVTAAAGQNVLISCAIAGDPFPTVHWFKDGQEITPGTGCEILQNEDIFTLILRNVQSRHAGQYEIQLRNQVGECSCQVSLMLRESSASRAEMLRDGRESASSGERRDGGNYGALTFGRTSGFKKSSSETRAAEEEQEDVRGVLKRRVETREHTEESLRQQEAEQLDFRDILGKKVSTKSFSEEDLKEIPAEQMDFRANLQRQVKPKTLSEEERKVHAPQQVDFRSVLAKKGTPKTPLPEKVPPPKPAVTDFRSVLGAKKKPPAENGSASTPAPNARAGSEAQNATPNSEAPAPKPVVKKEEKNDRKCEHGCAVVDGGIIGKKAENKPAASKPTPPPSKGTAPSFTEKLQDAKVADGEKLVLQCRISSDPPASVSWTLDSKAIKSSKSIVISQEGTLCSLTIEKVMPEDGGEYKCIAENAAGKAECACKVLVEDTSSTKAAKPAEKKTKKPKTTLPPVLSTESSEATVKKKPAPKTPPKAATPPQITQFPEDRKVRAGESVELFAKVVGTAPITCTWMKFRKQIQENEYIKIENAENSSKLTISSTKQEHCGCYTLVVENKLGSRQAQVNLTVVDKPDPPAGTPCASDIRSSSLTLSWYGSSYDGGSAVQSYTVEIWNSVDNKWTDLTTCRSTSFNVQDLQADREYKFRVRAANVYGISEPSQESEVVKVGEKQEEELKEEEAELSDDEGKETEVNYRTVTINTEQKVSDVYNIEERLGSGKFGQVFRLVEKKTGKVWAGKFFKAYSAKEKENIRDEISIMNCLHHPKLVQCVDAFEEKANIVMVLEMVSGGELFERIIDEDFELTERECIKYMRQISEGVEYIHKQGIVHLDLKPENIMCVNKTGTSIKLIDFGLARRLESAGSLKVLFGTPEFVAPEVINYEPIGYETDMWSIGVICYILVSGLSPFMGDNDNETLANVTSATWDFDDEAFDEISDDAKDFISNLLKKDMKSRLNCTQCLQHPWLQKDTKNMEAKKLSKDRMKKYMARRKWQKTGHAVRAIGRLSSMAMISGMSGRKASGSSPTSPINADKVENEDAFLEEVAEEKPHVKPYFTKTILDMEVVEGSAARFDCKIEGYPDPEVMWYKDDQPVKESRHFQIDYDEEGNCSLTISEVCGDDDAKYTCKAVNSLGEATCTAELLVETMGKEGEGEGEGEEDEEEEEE
T1 sequence (P11799 whole entry): as above

IC50 [1]: 21 µM
Rate [2]: 0.017 pM/min
IC50 [3]: 28 µM
Compound: CC(C)[C@H](NC(=O)[C@H](CC(N)=O)NC(=O)[C@@H](N)CO)C(=O)N[C@@H](Cc1ccccc1)C(=O)N[C@@H](C)C(=O)OCc1ccccc1

inhibition [4]: 0%
Compound: CC(C)[C@H](NC(=O)[C@@H](/C=C/[C@@H](N)CO)CC(N)=O)C(=O)N[C@@H](Cc1ccccc1)C(=O)N[C@@H](C)C(=O)NCc1ccccc1

inhibition [4]: 0%
Compound: CC(C)[C@H](NC(=O)[C@H](CC(N)=O)NC[C@@H](N)CO)C(=O)N[C@@H](Cc1ccccc1)C(=O)N[C@@H](C)C(=O)NCc1ccccc1

inhibition [4]: 33%
Compound: CC(C)[C@H](NC[C@H](CC(N)=O)NC(=O)[C@@H](N)CO)C(=O)N[C@@H](Cc1ccccc1)C(=O)N[C@@H](C)C(=O)OCc1ccccc1

inhibition [5]: 0%
Compound: C[C@H](NC(=O)[C@@H](N)Cc1ccccc1)C(=O)OCc1ccccc1

Rate [6]: 45 pmol/min
Compound: CC(C)[C@H](NC(=O)[C@H](CC(N)=O)NC(=O)[C@H](CO)NC(=O)[C@@H](NC(=O)[C@H](C)NC(=O)[C@H](CCCN=C(N)N)NC(=O)[C@H](CCC(N)=O)NC(=O)[C@@H]1CCCN1C(=O)[C@H](CCCN=C(N)N)NC(=O)[C@H](CCCCN)NC(=O)[C@@H](N)CCCCN)[C@@H](C)O)C(=O)N[C@@H](Cc1ccccc1)C(=O)N[C@@H](CO)C(N)=O (H-KKRPQRATSNVFS-NH2)

IC50 [7]: 800 µM
Compound: CC(C)[C@H](NC(=O)[C@@H](N)CC(N)=O)C(=O)N[C@@H](Cc1ccccc1)C(=O)N[C@@H](C)C(=O)OCc1ccccc1 (H-NVFA-OBn)

inhibition [8]: 0%
Compound: CC(C)[C@H](NC(=O)[C@H](Cc1c[nH]cn1)NC(=O)[C@@H](N)CO)C(=O)N[C@@H](Cc1ccccc1)C(=O)N[C@@H](C)C(=O)OCc1ccccc1 (H-SHVFA-OBn)

inhibition [4]: 17%
Compound: C[C@H](NC(=O)[C@H](Cc1ccccc1)NC(=O)CNC(=O)[C@H](CC(N)=O)NC(=O)[C@@H](N)CO)C(=O)OCc1ccccc1 (H-SNGFA-OBn)

inhibition [9]: 0%
Compound: CC(C)[C@H](NC(=O)[C@H](CC(N)=O)NC(=O)[C@@H](N)CO)C(=O)N[C@@H](Cc1ccccc1)C(=O)N[C@@H](C)C(N)=O (H-SNVFA-NH2)

inhibition [4]: 0%
Compound: CC(C)[C@H](NC(=O)[C@H](CC(N)=O)NC(=O)[C@@H](N)CO)C(=O)N[C@@H](Cc1ccccc1)C(=O)N[C@@H](C)C(=O)O (H-SNVFA-OH)

inhibition [9]: 0%
Compound: COC(=O)[C@H](C)NC(=O)[C@H](Cc1ccccc1)NC(=O)[C@@H](NC(=O)[C@H](CC(N)=O)NC(=O)[C@@H](N)CO)C(C)C (H-SNVFA-OMe)

inhibition [5]: 0%
inhibition [4]: 5%
Compound: CC(C)[C@H](NC(=O)[C@H](CC(N)=O)NC(=O)[C@@H](N)CO)C(=O)N[C@@H](Cc1ccccc1)C(=O)N[C@@H](C)C(=O)NCc1ccccn1 (H-SNVFA-{NHCH2(2-pyridyl)})

inhibition [8]: 32%
Compound: CC(C)[C@H](NC(=O)[C@H](CCC(N)=O)NC(=O)[C@@H](N)CO)C(=O)N[C@@H](Cc1ccccc1)C(=O)N[C@@H](C)C(=O)OCc1ccccc1 (H-SQVFA-OBn)

inhibition [8]: 15%
Compound: CC(C)[C@H](NC(=O)[C@H](CO)NC(=O)[C@@H](N)CO)C(=O)N[C@@H](Cc1ccccc1)C(=O)N[C@@H](C)C(=O)OCc1ccccc1 (H-SSVFA-OBn)

inhibition [10]: 0%
Compound: CC(C)[C@H](NC(=O)[C@H](CC(N)=O)NC(=O)[C@@H](N)CO)C(=O)OCc1ccccc1 (H-Ser-Asn-Val-OBn)

IC50 [7]: 1000 µM
Compound: CC(C)[C@H](N)C(=O)N[C@@H](Cc1ccccc1)C(=O)N[C@@H](C)C(=O)OCc1ccccc1 (H-Val-Phe-Ala-OBn)

inhibition [8]: 14%
Compound: CC(C)[C@H](NC(=O)[C@H](CC(N)=O)NC(=O)[C@@H](O)CN)C(=O)N[C@@H](Cc1ccccc1)C(=O)N[C@@H](C)C(=O)OCc1ccccc1 ({isoSer(2S)}-NVFA-OBn)
